In ChEMBL document CHEMBL1121913, “Inactivation of liver alcohol dehydrogenases and inhibition of ethanol metabolism by ambivalent active-site-directed reagents” (J Med Chem, 1981):

Columns and labels:
[1] = molecular target: T1, Alcohol dehydrogenase (Equus caballus) (UniProt P00327+P00328); experiment: The compound was tested for the ability to inactivate horse liver alcohol dehydrogenase in the presence of 1 mM NAD+k
[2] = molecular target: T2, Alcohol dehydrogenase (Homo sapiens) (UniProt P07327+P08319+P00325+P00326+P40394+P11766+P28332); experiment: The compound was tested for the ability to inactivate human liver alcohol dehydrogenase in the absence of NAD+K
Summary of the method: (§1)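 Human liver ADH, purified on carboxymethyl- and DEAE-cellulose plus (NH₄)₂SO₄ (60%) with 5% ethanol throughout, ethanol dialysed out. Inactivation at 25 °C in 0.1 M Na₂P₂O₇, pH 8, enzyme about 0.2 mg/mL, 0.2 mM reagent; NAD⁺ added 1 min before reagent where used. Apparent second-order constant calculated assuming first order in reagent.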

[3] = molecular target: T2, Alcohol dehydrogenase (Homo sapiens); experiment: The compound was tested for the ability to inactivate human liver alcohol dehydrogenase in the presence of 1 mM NAD+k; summary of the method: as §1
[4] = The compound was tested for the ability to inactivate mouse liver alcohol dehydrogenase in the absence of NAD+K
Summary of the method: (§2)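 Mouse liver ADH, fourfold purified ((NH₄)₂SO₄ 45–65% cut, DEAE-cellulose), incubated at about 0.2 mg/mL with 0.2 mM reagent in 0.1 M Na₂P₂O₇ pH 8, 25 °C; coenzyme, when present, added 1 min before inactivator. Apparent second-order rate constant derived assuming reaction first order in reagent.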

[5] = The compound was tested for the ability to inactivate rat liver alcohol dehydrogenase in the absence of NAD+K
Summary of the method: (§3)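 Rat liver enzyme purified 15-fold ((NH₄)₂SO₄ 35–75%, DEAE-cellulose). Inactivation with 0.2 mM reagent, 0.1 M pyrophosphate buffer pH 8, 25 °C, enzyme near 0.2 mg/mL; NAD⁺ preincubated 1 min with enzyme before reagent addition. Apparent second-order constants computed on assumption of first-order dependence on reagent.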

[6] = The compound was tested for the ability to inactivate rat liver alcohol dehydrogenase in the presence of 1 mM NAD+K; summary of the method: as §3
[7] = molecular target: T1, Alcohol dehydrogenase (Equus caballus); experiment: The compound was tested for the ability to inactivate horse liver alcohol dehydrogenase in the absence of NAD+k
[8] = molecular target: T1, Alcohol dehydrogenase (Equus caballus); experiment: The compound was tested for the ability to inactivate horse liver alcohol dehydrogenase in the presence of 1 mM NAD+(K
[9] = (§4) The compound was tested for the ability to inactivate horse liver alcohol dehydrogenase in the presence of 0.2 mM NAD+K
[10] = molecular target: T1, Alcohol dehydrogenase (Equus caballus); experiment: as §4
[11] = The compound was tested for the ability to inactivate mouse liver alcohol dehydrogenase in the presence of 1 mM NAD+K; summary of the method: as §2
[12] = Percent inhibition of Alcohol dehydrogenase activity in mice liver at dose 0.13 mmol/kg; type: tissue-based
Summary of the method: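 Male Swiss-Webster mice (20–25 g), fed, given one ip dose of reagent suspended in sterile 0.9% saline, then ethanol 3 g/kg ip (40% w/v in saline) 22–24 h later. Liver removed once blood ethanol approached zero, chilled, homogenized, clarified by centrifugation. ADH activity taken as initial-velocity difference, ethanol/NAD⁺ assay minus same assay with 10 mM pyrazole, per mg protein. Four or five mice per group.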

[13] = Percent inhibition of Alcohol dehydrogenase activity in rat liver at dose 0.13 mmol/kg; type: tissue-based
Summary of the method: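 Male Sprague-Dawley rats (160–200 g), two per experiment; compound suspended in sterile 0.9% saline, single i.p. dose 22–24 h before i.p. ethanol 2 g/kg (40% w/v in saline). Tail-vein blood ethanol by GC (1-propanol internal standard); elimination rate = β slope × dose/extrapolated zero-time level. Liver ADH afterwards: homogenate activity with ethanol/NAD⁺ minus 10 mM pyrazole control, per mg protein.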

[14] = molecular target: T1, Alcohol dehydrogenase (Equus caballus); experiment: The compound was tested for the ability to inactivate horse liver alcohol dehydrogenase in the absence of NAD+(K
Mus musculus [15] = experiment: Percent inhibition of rate of ethanol metabolism in mice at dose 0.13 mmol/kg; type: functional
Summary of the method: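 Mice (male Swiss-Webster, fed) dosed ip with reagent in saline 22–24 h before ethanol 3 g/kg ip. Tail-vein blood (5 µL) deproteinized with Ba(OH)₂/ZnSO₄, 1-propanol internal standard, analyzed by GC with flame-ionization detection. Elimination slope fitted excluding absorption (1–2 h), multiplied by r (dose / theoretical zero-time blood level) to give metabolic rate. Four or five mice per group.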

Mus musculus [16] = experiment: Percent inhibition of recovery of rotarod performance in mice at dose 0.13 mmol/kg; type: functional
Summary of the method: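 Mice trained to hang on a 2-cm rod rotating at 7 rpm, two 15-min periods. Reagent given ip 22 h before ethanol 3 g/kg; five mice per dose, five vehicle controls. Impairment = 100(15 − minutes on rod)/15, probit-transformed; t1/2 for regaining 50% performance by regression. Inhibition = [t1/2(treated) − t1/2(control)]/t1/2(treated).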

[17] = Toxic effect in mice; type: toxicity, organism-based; conditions: mouse, in vivo
Summary of the method: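 Male Swiss-Webster mice (20–25 g); single i.p. dose of compound suspended in sterile 0.9% saline. Acute lethality scored over 24 h; LD₅₀ with limits at p ≤ 0.05 from three doses on 15 mice.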

[18] = Toxic effect in rats; type: toxicity, organism-based; conditions: rat, in vivo
Summary of the method: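 Male Sprague-Dawley rats (160–200 g), two per dose; single i.p. dose of compound suspended in sterile 0.9% saline. Acute lethality scored over 24 h after dosing.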

Rattus norvegicus = experiment: Percent inhibition of rate of ethanol metabolism in rats at dose 0.13 mmol/kg; type: functional
Summary of the method: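 Rats (male Sprague-Dawley, fed) pretreated ip with reagent suspended in saline 22–24 h before ethanol 2 g/kg ip. Serial 5 µL tail-vein samples, Ba(OH)₂/ZnSO₄ deproteinization with 1-propanol internal standard, GC-FID. Metabolic rate = blood-ethanol decline slope × ratio of dose to extrapolated zero-time blood level. Two rats per experiment.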

[19] = molecular target: T2, Alcohol dehydrogenase (Homo sapiens); experiment: The compound was tested for the ability to inactivate human liver alcohol dehydrogenase in the presence of 1 mM NAD+K; summary of the method: as §1
[20] = molecular target: T1, Alcohol dehydrogenase (Equus caballus); experiment: The compound was tested for the ability to inactivate horse liver alcohol dehydrogenase in the presence of 1 mM NAD+K

With O=C(O)CCCCCCCCNC(=O)CBr as the molecule, how does the Rate constant [1] read?
The Rate constant was 4.9 M⁻¹ min⁻¹.

What about the Rate constant [2] of the same molecule?
The Rate constant was 23 M⁻¹ min⁻¹.

What about the Rate constant [3] of the same molecule?
The Rate constant was 240 M⁻¹ min⁻¹.

What about the Rate constant [4] of the same molecule?
The Rate constant was 4.9 M⁻¹ min⁻¹.

What about the Rate constant [5] of the same molecule?
Its Rate constant is 12 M⁻¹ min⁻¹.

And the Rate constant [6]?
The Rate constant was 12 M⁻¹ min⁻¹.

What about the Rate constant [7] of the same molecule?
Its Rate constant is 10 M⁻¹ min⁻¹.

Which results are given for O=C(O)CCCCCCNC(=O)CBr?
Rate constant [1]: 0.5 M⁻¹ min⁻¹; Rate constant [2]: 6.7 M⁻¹ min⁻¹; Rate constant [3]: 8.3 M⁻¹ min⁻¹; Rate constant [4]: 7.6 M⁻¹ min⁻¹; Rate constant [5]: 11 M⁻¹ min⁻¹; Rate constant [6]: 0.8 M⁻¹ min⁻¹; Rate constant [7]: 5.9 M⁻¹ min⁻¹

Which results are given for NC(=O)CCCc1ccc(NC(=O)CBr)cc1?
Rate constant [8]: 190 M⁻¹ min⁻¹; Rate constant [9]: 160 M⁻¹ min⁻¹; Rate constant [10]: 160 M⁻¹ min⁻¹; Rate constant [2]: 5.4 M⁻¹ min⁻¹; Rate constant [4]: 36 M⁻¹ min⁻¹; Rate constant [11]: 60 M⁻¹ min⁻¹; inhibition [12]: 21%; Rate constant [5]: 35 M⁻¹ min⁻¹; Rate constant [6]: 70 M⁻¹ min⁻¹; inhibition [13]: 21%; Rate constant [14]: 40 M⁻¹ min⁻¹; inhibition in vivo at 130 µmol/kg (Mus musculus [15]): 20%; inhibition in vivo at 130 µmol/kg (Mus musculus [16]): 58%; LD50 [17]: 210 µmol/kg; LD50 [18]: 130 µmol/kg; inhibition in vivo at 130 µmol/kg (Rattus norvegicus): 26%; Rate constant [19]: 320 M⁻¹ min⁻¹

Which Rate constant [1] does the source give for O=C(O)CCCCCCCNC(=O)CBr here?
The Rate constant was 7.2 M⁻¹ min⁻¹.

What about the Rate constant [2] of the same molecule?
The Rate constant was 6.7 M⁻¹ min⁻¹.

What about the Rate constant [3] of the same molecule?
The Rate constant was 50 M⁻¹ min⁻¹.

And the Rate constant [4]?
Its Rate constant is 4.9 M⁻¹ min⁻¹.

What about the Rate constant [5] of the same molecule?
Its Rate constant is 12 M⁻¹ min⁻¹.

What about the Rate constant [6] of the same molecule?
Its Rate constant is 4 M⁻¹ min⁻¹.

And the Rate constant [7]?
Its Rate constant is 6.3 M⁻¹ min⁻¹.

For O=C(CBr)Nc1ccc(Oc2ccc(C(=O)O)cc2)cc1, which Rate constant [1] is on record?
Its Rate constant is 17 M⁻¹ min⁻¹.

And the Rate constant [2]?
Its Rate constant is 26 M⁻¹ min⁻¹.

What about the Rate constant [3] of the same molecule?
Its Rate constant is 290 M⁻¹ min⁻¹.

What about the Rate constant [4] of the same molecule?
The Rate constant was 173 M⁻¹ min⁻¹.

And the Rate constant [11]?
The Rate constant was 11 M⁻¹ min⁻¹.

What about the Rate constant [5] of the same molecule?
Its Rate constant is 69 M⁻¹ min⁻¹.

What about the Rate constant [6] of the same molecule?
The Rate constant was 23 M⁻¹ min⁻¹.

What about the Rate constant [7] of the same molecule?
The Rate constant was 320 M⁻¹ min⁻¹.

Which Rate constant [1] does the source give for O=C(O)CCCCCCCCCCCNC(=O)CBr here?
Its Rate constant is 3.2 M⁻¹ min⁻¹.

And the Rate constant [2]?
Its Rate constant is 140 M⁻¹ min⁻¹.

What about the Rate constant [3] of the same molecule?
Its Rate constant is 320 M⁻¹ min⁻¹.

And the Rate constant [4]?
Its Rate constant is 43 M⁻¹ min⁻¹.

What about the Rate constant [5] of the same molecule?
Its Rate constant is 19 M⁻¹ min⁻¹.

What about the Rate constant [6] of the same molecule?
The Rate constant was 1 M⁻¹ min⁻¹.

What about the Rate constant [7] of the same molecule?
The Rate constant was 120 M⁻¹ min⁻¹.

Which results are given for NC(=O)CCCc1ccc(NC(=O)CCl)cc1?
Rate constant [20]: 2.5 M⁻¹ min⁻¹; Rate constant [10]: 1.6 M⁻¹ min⁻¹
